From ChEMBL document CHEMBL5338796, “Discovery of a Selective and Orally Bioavailable FGFR2 Degrader for Treating Gastric Cancer” (J Med Chem, 2023) come the findings set out here.

The target in data set [1] is T1, Protein cereblon/Fibroblast growth factor receptor 2 (Homo sapiens, UniProt P21802+Q96SW2). Kind of data set: PROTAC activity at CRBN/FGFR2 in human KATO III stomach cancer cell line assessed as FGFR2 degradation by measuring FGFR2 expression level at 100 to 500 nM measured for 6 hrs by Western blotting analysis. It counts as cell-based. The note with it: dose 100-500 nM. The essentials:
(§1)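 KATO III cells treated 6 h across 0.5–10,000 nM (DMSO stock, final DMSO below 0.5%); FGFR2 immunoblotted, quantified as FGFR2/β-actin ratio normalized to DMSO-treated cells, three independent biological experiments; DC50 and Dmax derived from the curve.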
Target sequence in this assay (P21802 22-821 limits assumed): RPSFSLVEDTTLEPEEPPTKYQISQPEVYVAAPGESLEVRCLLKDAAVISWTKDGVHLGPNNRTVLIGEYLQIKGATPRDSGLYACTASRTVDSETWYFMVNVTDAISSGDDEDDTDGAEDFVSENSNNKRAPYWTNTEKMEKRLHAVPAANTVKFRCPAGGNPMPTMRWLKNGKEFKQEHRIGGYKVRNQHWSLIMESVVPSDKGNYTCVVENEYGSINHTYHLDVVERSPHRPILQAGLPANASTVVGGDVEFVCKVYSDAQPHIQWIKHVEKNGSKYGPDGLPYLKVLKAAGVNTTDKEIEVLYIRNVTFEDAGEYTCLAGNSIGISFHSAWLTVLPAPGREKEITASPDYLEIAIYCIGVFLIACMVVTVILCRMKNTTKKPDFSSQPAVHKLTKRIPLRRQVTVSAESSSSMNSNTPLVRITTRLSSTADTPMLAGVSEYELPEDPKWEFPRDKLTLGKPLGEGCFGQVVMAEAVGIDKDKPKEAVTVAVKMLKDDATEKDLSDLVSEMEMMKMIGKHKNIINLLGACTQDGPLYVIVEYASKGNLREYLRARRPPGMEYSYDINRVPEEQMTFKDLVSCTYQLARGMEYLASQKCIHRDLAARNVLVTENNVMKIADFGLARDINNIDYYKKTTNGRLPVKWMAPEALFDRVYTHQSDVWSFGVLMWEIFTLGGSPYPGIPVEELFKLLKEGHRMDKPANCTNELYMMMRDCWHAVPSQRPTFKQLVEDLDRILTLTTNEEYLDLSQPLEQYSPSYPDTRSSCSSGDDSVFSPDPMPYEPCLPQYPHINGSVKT
Target sequence in this assay (Q96SW2 whole entry partner): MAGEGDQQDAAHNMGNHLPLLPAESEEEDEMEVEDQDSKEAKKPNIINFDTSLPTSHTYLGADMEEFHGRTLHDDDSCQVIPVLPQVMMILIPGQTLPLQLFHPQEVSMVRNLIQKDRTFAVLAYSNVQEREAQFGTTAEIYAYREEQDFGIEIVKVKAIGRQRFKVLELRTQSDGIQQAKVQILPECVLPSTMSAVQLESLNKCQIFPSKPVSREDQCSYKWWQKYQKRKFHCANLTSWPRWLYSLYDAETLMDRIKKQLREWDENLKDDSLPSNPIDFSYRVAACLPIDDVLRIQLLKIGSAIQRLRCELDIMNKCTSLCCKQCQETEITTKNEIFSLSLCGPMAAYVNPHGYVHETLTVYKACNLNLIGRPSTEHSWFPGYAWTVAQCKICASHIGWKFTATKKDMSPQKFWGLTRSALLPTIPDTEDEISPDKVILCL

In data set [2] the target is T1, Protein cereblon/Fibroblast growth factor receptor 2. Kind of data set: PROTAC activity at CRBN/FGFR2 in human KATO III stomach cancer cell line assessed as FGFR2 degradation by measuring FGFR2 expression level measured for 6 hrs by Western blotting analysis. The data set is classed as cell-based. The procedure, abridged:
as §1
Target sequence in this assay (P21802 whole entry): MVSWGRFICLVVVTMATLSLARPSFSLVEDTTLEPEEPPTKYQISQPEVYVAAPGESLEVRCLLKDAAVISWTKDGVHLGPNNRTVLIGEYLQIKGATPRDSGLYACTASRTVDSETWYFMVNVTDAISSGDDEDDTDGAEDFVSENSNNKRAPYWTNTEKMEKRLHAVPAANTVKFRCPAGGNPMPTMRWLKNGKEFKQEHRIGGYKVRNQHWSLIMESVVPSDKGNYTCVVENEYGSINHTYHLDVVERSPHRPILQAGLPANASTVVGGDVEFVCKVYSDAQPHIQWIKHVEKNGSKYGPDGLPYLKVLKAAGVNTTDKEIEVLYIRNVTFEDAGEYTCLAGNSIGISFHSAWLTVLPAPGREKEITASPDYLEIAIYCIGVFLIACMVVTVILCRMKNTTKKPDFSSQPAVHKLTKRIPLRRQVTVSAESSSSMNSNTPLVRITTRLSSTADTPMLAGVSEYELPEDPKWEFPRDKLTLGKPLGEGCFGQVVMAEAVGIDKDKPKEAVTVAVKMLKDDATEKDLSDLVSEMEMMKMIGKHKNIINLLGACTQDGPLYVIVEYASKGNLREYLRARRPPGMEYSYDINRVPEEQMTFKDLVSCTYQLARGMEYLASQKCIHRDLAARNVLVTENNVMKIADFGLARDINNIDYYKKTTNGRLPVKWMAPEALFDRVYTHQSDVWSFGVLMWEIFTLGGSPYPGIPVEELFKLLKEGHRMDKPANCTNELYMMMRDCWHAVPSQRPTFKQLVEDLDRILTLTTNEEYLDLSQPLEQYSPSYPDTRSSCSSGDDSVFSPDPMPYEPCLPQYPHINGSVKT
Target sequence in this assay (Q96SW2 whole entry): as the sequence (Q96SW2 whole entry partner) above
(A western blot detects proteins with antibodies after separation by electrophoresis.)

The target is the same in data set [3]. Kind of data set: PROTAC activity at CRBN/FGFR2 in human KATO III stomach cancer cell line assessed as FGFR2 degradation by measuring maximum efficacy at 0.5 to 10000 nM measured for 6 hrs by Western blotting analysis relative to control. The data set is classed as cell-based. The note with it: dose 0.5-10000 nM. The essentials: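 KATO III cells treated for 6 h at the stated concentrations, added from 10 mM DMSO stocks (final DMSO below 0.5%). Cells were washed with PBS and lysed in 2× loading buffer, then run on SDS-PAGE and blotted to PVDF. Anti-FGFR2 was applied overnight at 4 °C, with ECL detection. FGFR2 was expressed as FGFR2/β-actin, normalized to DMSO-treated cells, from three independent biological experiments.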
Target sequence in this assay (P21802 22-821 limits assumed): as the sequence (P21802 22-821 limits assumed) above
Target sequence in this assay (Q96SW2 whole entry partner): as the sequence (Q96SW2 whole entry partner) above

For data set [4] the target is unchanged. Kind of data set: PROTAC activity at CRBN/FGFR2 in human KATO III stomach cancer cell line assessed as FGFR2 degradation by measuring FGFR2 expression level upto 100 nM by Western blotting analysis. To be noted: time 12.0 hrs, TDE = time-dependent effect. It counts as cell-based. The essentials: as §1
Target sequence in this assay (P21802 22-821 limits assumed): as the sequence (P21802 22-821 limits assumed) above
Target sequence in this assay (Q96SW2 whole entry partner): as the sequence (Q96SW2 whole entry partner) above
For data set [5] the target is unchanged. Kind of data set: PROTAC activity at CRBN/FGFR2 in human KATO III stomach cancer cell line assessed as FGFR2 degradation by measuring FGFR2 expression level upto 100 nM measured after 3 hrs by Western blotting analysis. The data set is classed as cell-based. The procedure, abridged: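 Time course in KATO III cells: FGFR2/β-actin by Western blot at successive treatment times, normalized to DMSO control.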
Target sequence in this assay (P21802 22-821 limits assumed): as the sequence (P21802 22-821 limits assumed) above
Target sequence in this assay (Q96SW2 whole entry partner): as the sequence (Q96SW2 whole entry partner) above

In data set [6] the target is Fibroblast growth factor receptor 3 (Homo sapiens) (UniProt P22607). Kind of data set: Inhibition of partial length human FGFR3 at 1000 nM by KINOMEscan analysis relative to control. The essentials:
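97-kinase scanEDGE panel screened at 1000 nM; results reported as % Ctrl, lower values meaning stronger inhibition.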

In data set [7] the target is Fibroblast growth factor receptor 4 (Homo sapiens) (UniProt P22455). Kind of data set: Induction of FGFR4 degradation in human Huh-7 cells at 100 nM measured for 6 hrs Western blot analysis. The data set is classed as cell-based. The essentials:
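NCI-H1581 (FGFR1), MCF7 (FGFR3) and Huh7 (FGFR4) cells, which endogenously express the isoforms, treated with 100 nM for 6 h; isoform levels by Western blot against β-actin, three biologically independent experiments.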

In data set [8] the target is T1, Protein cereblon/Fibroblast growth factor receptor 2. Kind of data set: PROTAC activity at CRBN/FGFR2 in human KATO III stomach cancer cell line membrane assessed as reduction in membrane bound FGFR2 at 100 nM measured for 6 hrs by flow cytometry analysis. The data set is classed as cell membranes. The procedure, abridged:
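Approx. 2 × 10^6 KATO III cells were treated 6 h at 100 nM. They were washed in cold PBS and stained with anti-FGFR2 (1:100, 4 °C, 1 h), then with Alexa Fluor 488 secondary (1:500, 4 °C, 1 h). Surface FGFR2 was read by flow cytometry on at least 100,000 events, with 488 nm excitation and FITC detection at 519 nm.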
Target sequence in this assay (P21802 22-821 limits assumed): as the sequence (P21802 22-821 limits assumed) above
Target sequence in this assay (Q96SW2 whole entry partner): as the sequence (Q96SW2 whole entry partner) above

A further data set has as its system SNU-16. Kind of data set: Antiproliferative activity against human SNU-16 cells assessed as reduction in cell viability measured for 72 hrs by celltiter-glo reagent based assay. It counts as functional. The note with it: SNU-16, 72 h. The essentials: (§2)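 Cancer lines KATO III, SNU16, NCI-H716, NCI-H1975, MV-4-11 and HEK293T treated 72 h; antiproliferative IC50 given as mean ± s.d. from three independent biological experiments.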

For the next data set, the system named is MV4-11. Kind of data set: Antiproliferative activity against human MV4-11 cells assessed as reduction in cell viability measured for 72 hrs by celltiter-glo reagent based assay. It counts as functional. To be noted: MV4-11, 72 h. The procedure, abridged: as §2
On the technique in general: In ATP-based viability assays light output follows the ATP content of the culture.

Data set [9] can be described thus: Half life in Sprague-Dawley rat at 20 mg/kg, po measured at 0.25 to 24 hrs by LC-MS/MS analysis. It counts as ADME, organism-based. The note with it: in vivo, time 0.25-24 hrs. The essentials: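 Male Sprague Dawley rats, single dose i.v. 3 mg/kg or p.o. 20 mg/kg in 10% Solutol, 85% (10% HP-β-CD in saline), 5% DMSO, pH adjusted to 9–10.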
Data set [10] is described as follows: Tmax in Sprague-Dawley rat at 3 mg/kg, iv measured at 0.083 to 24 hrs by LC-MS/MS analysis. It counts as ADME, organism-based. The note with it: in vivo, time 0.083-24 hrs. The essentials: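 Male Sprague Dawley rats received a single dose of 3 mg/kg i.v. or 20 mg/kg p.o. Vehicle was 10% Solutol, 85% (10% HP-β-CD in saline) and 5% DMSO, adjusted to pH 9–10. Plasma was assayed by LC–MS/MS.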

A short description of data set [11]: Toxicity in ICR mouse assessed as change in heart weight at 20 mg/kg, po measured for 30 days. The data set is classed as organism-based. The note with it: in vivo, 720 h, time 30 day. The procedure, abridged:
(§3)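 ICR mice (n = 6) were dosed orally at 20 mg/kg/day for 30 days, alongside vehicle-treated controls. Mortality and clinical signs were checked daily. At the end, body and organ weights were recorded. Heart, liver, spleen, lung and kidney were examined by hematoxylin and eosin staining.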

Data set [12] is described as follows: Toxicity in ICR mouse assessed as morphological changes in spleen at 20 mg/kg, po measured for 30 days by hematoxyin-eosin staining based analysis. The data set is classed as organism-based. The note with it: in vivo, 720 h, time 30 day. The procedure, abridged:
as §3

Data set [13] is described as follows: Toxicity in BALB/c mouse xenografted with human SNU-16 cells assessed as tolerability at 20 mg/kg, po administered for 15 days and measured on day 2. It counts as organism-based. To be noted: in vivo, 48 h, time 2 day. The essentials: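 Female BALB/c nude mice, 5 weeks old (20–22 g), carried subcutaneous SNU-16 xenografts in the right flank. Dosing began at mean tumor volume 50–100 mm3, after randomization by body weight, n = 5. Mice received 20 mg/kg/day by gavage in 0.5% CMC-Na, QD for 15 d, with vehicle controls. Body weight was measured every 2 days.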

Data set [14] is described as follows: Cmax in mouse at 20 mg/kg, po measured at 0.25 to 24 hrs by LC-MS/MS analysis. The note with it: in vivo.
Data set [15] can be described thus: Oral bioavailability in mice at 20 mg/kg measured at 0.25 to 24 hrs by LC-MS/MS analysis. To be noted: mouse, in vivo.
Data set [16] can be described thus: Volume of distribution at steady state in mice at 3 mg/kg, iv measured at 0.083 to 24 hrs by LC-MS/MS analysis. The note with it: mouse, in vivo, read-out: Vdss.

Molecules are shown by their SMILES. Active and inactive are the calls of the source. Where only a bound is given, the exact number is not on record here.

Chain of Fibroblast growth factor receptor 4 (Homo sapiens) (P22455 22-802 limits assumed): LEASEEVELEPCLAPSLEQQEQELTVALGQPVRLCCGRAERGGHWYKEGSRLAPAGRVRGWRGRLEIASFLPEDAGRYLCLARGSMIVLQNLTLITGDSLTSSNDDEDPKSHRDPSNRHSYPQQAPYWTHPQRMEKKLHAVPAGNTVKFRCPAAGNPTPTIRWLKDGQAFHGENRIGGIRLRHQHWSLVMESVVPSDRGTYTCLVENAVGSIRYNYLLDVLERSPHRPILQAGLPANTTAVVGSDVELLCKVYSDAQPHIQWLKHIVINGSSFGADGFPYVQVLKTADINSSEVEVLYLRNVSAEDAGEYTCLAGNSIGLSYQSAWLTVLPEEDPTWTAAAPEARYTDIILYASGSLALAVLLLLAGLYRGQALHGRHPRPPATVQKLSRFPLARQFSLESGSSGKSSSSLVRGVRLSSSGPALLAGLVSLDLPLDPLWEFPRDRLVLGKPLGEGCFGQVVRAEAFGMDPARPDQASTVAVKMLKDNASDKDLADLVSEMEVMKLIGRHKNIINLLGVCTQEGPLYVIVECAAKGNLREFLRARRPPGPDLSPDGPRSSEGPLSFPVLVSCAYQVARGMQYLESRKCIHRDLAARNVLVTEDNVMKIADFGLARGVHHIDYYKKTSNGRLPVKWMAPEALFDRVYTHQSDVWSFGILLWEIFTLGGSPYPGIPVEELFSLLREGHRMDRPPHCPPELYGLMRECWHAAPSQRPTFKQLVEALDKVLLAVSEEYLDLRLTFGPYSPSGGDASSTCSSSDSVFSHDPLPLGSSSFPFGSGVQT
Chain of Fibroblast growth factor receptor 3 (Homo sapiens) (P22607 23-806 limits assumed): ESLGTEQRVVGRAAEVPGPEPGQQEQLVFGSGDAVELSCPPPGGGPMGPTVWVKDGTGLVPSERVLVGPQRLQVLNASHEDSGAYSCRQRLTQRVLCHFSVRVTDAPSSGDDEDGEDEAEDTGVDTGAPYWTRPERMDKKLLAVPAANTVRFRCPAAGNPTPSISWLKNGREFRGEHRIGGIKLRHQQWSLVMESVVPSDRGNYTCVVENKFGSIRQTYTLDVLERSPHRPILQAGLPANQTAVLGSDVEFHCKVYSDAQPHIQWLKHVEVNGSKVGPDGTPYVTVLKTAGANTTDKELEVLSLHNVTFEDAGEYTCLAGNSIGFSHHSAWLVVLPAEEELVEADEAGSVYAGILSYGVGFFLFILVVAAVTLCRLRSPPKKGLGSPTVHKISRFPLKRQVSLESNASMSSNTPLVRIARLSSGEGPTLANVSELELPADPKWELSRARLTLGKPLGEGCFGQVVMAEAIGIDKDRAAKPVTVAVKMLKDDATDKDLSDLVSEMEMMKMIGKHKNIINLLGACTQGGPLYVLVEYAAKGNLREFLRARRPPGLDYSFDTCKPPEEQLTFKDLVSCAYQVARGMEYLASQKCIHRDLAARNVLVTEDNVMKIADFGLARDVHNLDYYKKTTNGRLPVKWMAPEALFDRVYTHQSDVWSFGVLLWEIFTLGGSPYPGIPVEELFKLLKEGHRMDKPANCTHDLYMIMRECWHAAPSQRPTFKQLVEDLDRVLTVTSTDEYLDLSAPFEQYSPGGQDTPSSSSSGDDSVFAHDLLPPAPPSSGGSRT

Consider `COc1cc(OC)c(Cl)c(NC(=O)N(C)c2cc(Nc3ccc(N4CCN(C(=O)C5CCN(c6ccc7c(c6)C(=O)N(C6CCC(=O)NC6=O)C7=O)CC5)CC4)cc3)ncn2)c1Cl` (stereo not drawn), for which the Activity in data set [1] is 70%; in data set [4] it was “Tde”; in [11], “Non-Toxic”; in data set [12], “Non-Toxic”; in [13], “Non-Toxic”. For the same molecule, the DC50 in [2] was determined as 11.8 nM. For the same molecule, the Emax in data set [3] was found to be 80%. Moreover, the result in [5] and in data set [8] was Active. The same molecule gave an inhibition in data set [6] of 71%. Besides, the outcome in data set [7] was inactive. In addition, the values for the IC50 with SNU-16 and in the data set on MV4-11 were 3.7 nM and above 10000 nM, respectively. Besides, the half-life in data set [9] is 88.2 min. For the same molecule, the Tmax in data set [10] came out at 4.98 min. Moreover, in [14], the concentration peaked (Cmax) at 82.1 ng/mL. Also, in data set [15], the bioavailability came to 13.1%. Further, the Vd in [16] was 6.23 L/kg.

The DC50 is the midpoint of the concentration-degradation curve. A word on the inhibition: it is the relative decrease from the control value, in per cent. Lower therefore signals a response near the control. Broadly, the IC50 is the midpoint of a concentration-inhibition curve. What is called half-life is the time needed for the level to fall by half in the phase considered. By Tmax is commonly meant the time from dosing to the highest level. The term Cmax denotes the highest concentration seen after dosing. The bioavailability is the share of a dose that reaches the circulation, judged against a reference dose that is usually intravenous. A higher bioavailability goes with much systemic uptake.
